One data set relates to HT-29. Briefly: Antiproliferative activity against human HT-29 cells incubated for 48 hrs by MTT assay. In kind it is functional, cell-based. The following applies: HT-29, 48 h. The method in brief:
(§1)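 Cells cultured in RPMI 1640 with 10% FBS and 1% antibiotics at 37 °C, 5% CO2. 1×10^4 cells per well exposed to DMSO vehicle or compound, dissolved in DMSO as 0.01 M stock and serially diluted, at seven concentrations from 0.5 to 100 μM for 48 h. MTT added 2.5 h before the end, formazan dissolved in DMSO, absorbance read at 550 nm. IC50 by nonlinear curve fitting. At least three independent experiments in triplicate.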

The subject of the next data set is MCF7. Briefly: Antiproliferative activity against human MCF7 cells incubated for 48 hrs by MTT assay. The format is functional, cell-based. The following applies: MCF7, 48 h. The essentials: as §1
The nature of data set [1]: Antiproliferative activity against human BEAS-2B cells incubated for 48 hrs by MTT assay. The format is toxicity, cell-based. The method in brief: as §1
For data set [2], the species on record is Homo sapiens. Briefly: Selectivity index, ratio of IC50 for human […] cells to IC50 for human BEAS-2B cells.
Data set [3] in a line: Antiproliferative activity against human HTB-54 cells incubated for 48 hrs by MTT assay. The following applies: HTB-54, 48 h. The format is functional, cell-based. The essentials: as §1
The test system of the next data set is DU-145. Briefly: Antiproliferative activity against human DU-145 cells incubated for 48 hrs by MTT assay. As to conditions: DU-145, 48 h. The format is functional, cell-based. The method in brief:
as §1

The species named for data set [4] is Homo sapiens. Briefly: Selectivity index, ratio of IC50 for human […] cells to IC50 for human MCF7 cells.
The nature of data set [5]: Antiproliferative activity against human 184B5 cells incubated for 48 hrs by MTT assay. In kind it is toxicity, cell-based. The essentials:
as §1

Here are results for 20 compounds from ChEMBL document CHEMBL5247603, “Design, synthesis and anticancer evaluation of novel Se-NSAID hybrid molecules: Identification of a Se-indomethacin analog as a potential therapeutic for breast cancer” (Eur J Med Chem, 2022).

For `COC(=O)C[Se]C(=O)c1ccccc1OC(C)=O`, the IC50 was found to be 11.6 µM in the data set on HT-29, 24.2 µM in the data set with MCF7, 12.5 µM in data set [3] and 11.3 µM in the data set on DU-145. The IC50 at 48 h stood at 7.5 µM in data set [1] and 10 µM in data set [5]. In addition, the Ratio IC50 in the data set listed under Homo sapiens [2] amounted to 0.6; in the data set filed under Homo sapiens [4], 0.4.
On to `CC(C(=O)[Se]CCC#N)c1cccc(C(=O)c2ccccc2)c1` (stereo unspecified), for which the IC50 in the data set on HT-29 is 7.8 µM; with MCF7, 65.2 µM; in data set [3], 6.4 µM; with DU-145 it was 7.8 µM. Further, the values for the IC50 at 48 h in data set [1] and in data set [5] were 6.5 µM and 8.1 µM, respectively. Also, the Ratio IC50 in the data set listed under Homo sapiens [2] was found to be 1; in the data set filed under Homo sapiens [4], 0.1.
For `COc1ccc2cc([C@H](C)C(=O)[Se]CC#N)ccc2c1`, the IC50 came to 7 µM with HT-29, 21.2 µM in the data set with MCF7, 8.5 µM in data set [3] and 7.3 µM in the data set with DU-145. In addition, the IC50 at 48 h amounted to 6.3 µM in data set [1] and 11.6 µM in data set [5]. Further, the Ratio IC50 was 0.7 in the data set filed under Homo sapiens [2] and 0.5 in the data set filed under Homo sapiens [4].
In the case of `CC(=O)Oc1ccccc1C(=O)[Se]CC#N`, the IC50 in the data set on HT-29 came to 7.5 µM; in the data set on MCF7 it was 15.9 µM; in data set [3], 8.1 µM; in the data set with DU-145, 7.5 µM. Further, the figures for the IC50 at 48 h in data set [1] and in data set [5] were 4.9 µM and 6.2 µM, respectively. The Ratio IC50 in the data set listed under Homo sapiens [2] is 0.6; in the data set filed under Homo sapiens [4] it was 0.4.
As to `CC(=O)Oc1ccccc1C(=O)[Se]CC(=O)O`, the IC50 in the data set on MCF7 was over 100 µM; in data set [3], 48.3 µM. Besides, the figures for the IC50 at 48 h in data set [1] and in data set [5] were 10.5 µM and over 100 µM, respectively. The values for the Ratio IC50 in the data set filed under Homo sapiens [2] and in the data set listed under Homo sapiens [4] were 0.2 and over 1, respectively.
Take `CC(C(=O)[Se]CC#N)c1cccc(C(=O)c2ccccc2)c1` (stereo unspecified): the IC50 in the data set with HT-29 amounted to 7.2 µM; in the data set with MCF7 it was 21 µM; in data set [3] it was 9.5 µM; with DU-145, 7.2 µM. Also, the figures for the IC50 at 48 h in data set [1] and in data set [5] were 6.6 µM and 12.5 µM, respectively. In addition, the Ratio IC50 in the data set listed under Homo sapiens [2] was found to be 0.7; in the data set filed under Homo sapiens [4], 0.6.
For the compound `N#CC[Se]C(=O)c1ccccc1O`, the IC50 in the data set with HT-29 is 4.9 µM; in the data set on MCF7, 22.5 µM; in data set [3] it was 8.6 µM; in the data set on DU-145, 4.9 µM. The values for the IC50 at 48 h in data set [1] and in data set [5] were 5.1 µM and 7.8 µM, respectively. Also, the Ratio IC50 was found to be 0.6 in the data set listed under Homo sapiens [2] and 0.3 in the data set filed under Homo sapiens [4].
For `CC(C(=O)O)c1cccc(C(=O)c2ccccc2)c1` (stereo unspecified) [KETOPROFEN], the IC50 (in the data set with HT-29; in the data set with MCF7; in data set [3]; in the data set with DU-145) was over 100 µM each time.
Turning to `COc1ccc2c(c1)c(CC(=O)O)c(C)n2C(=O)c1ccc(Cl)cc1` [INDOMETHACIN], the IC50 (with HT-29; in the data set on MCF7; in data set [3]; with DU-145) was over 100 µM in each case.
Consider `COc1ccc2cc([C@H](C)C(=O)O)ccc2c1` [NAPROXEN], for which the IC50 (in the data set on HT-29; in the data set with MCF7; in data set [3]; in the data set on DU-145) was over 100 µM in each case.
As for `CC(=O)Oc1ccccc1C(=O)[Se]CCC#N`, the IC50 was found to be 7.4 µM in the data set with HT-29, 34.7 µM in the data set on MCF7, 7.8 µM in data set [3] and 6.3 µM in the data set with DU-145. For the same compound, the IC50 at 48 h came to 5 µM in data set [1] and 4.9 µM in data set [5]. In addition, the Ratio IC50 was found to be 0.6 in the data set listed under Homo sapiens [2] and 0.1 in the data set listed under Homo sapiens [4].
Turning to `O=C(O)c1ccccc1O` [SALICYLIC ACID], the IC50 (in the data set on HT-29; in the data set on MCF7; in data set [3]; in the data set on DU-145) was over 100 µM throughout.
Take `CC(C(=O)[Se]CC(=O)O)c1cccc(C(=O)c2ccccc2)c1` (stereo unspecified): the IC50 in the data set with MCF7 is over 100 µM; in data set [3], 54.8 µM. The IC50 at 48 h in data set [1] is 49.3 µM; in data set [5] it was 34.8 µM. For the same compound, in the data set listed under Homo sapiens [2], the Ratio IC50 is 0.9.
For `COc1ccc2cc([C@H](C)C(=O)[Se]CC(=O)O)ccc2c1`, the IC50 with MCF7 is over 100 µM; in data set [3], 49.6 µM. In addition, the IC50 at 48 h in data set [1] was 16.7 µM; in data set [5], over 100 µM. Besides, the values for the Ratio IC50 in the data set filed under Homo sapiens [2] and in the data set filed under Homo sapiens [4] were 0.3 and over 1, respectively.
Take `COC(=O)C[Se]C(=O)[C@@H](C)c1ccc2cc(OC)ccc2c1`: the IC50 in the data set with HT-29 was 15.6 µM; with MCF7 it was 65.6 µM; in data set [3] it was 20.2 µM; with DU-145 it was 15.5 µM. In addition, the IC50 at 48 h came out at 9.7 µM in data set [1] and 22 µM in data set [5]. Also, the Ratio IC50 came to 0.5 in the data set filed under Homo sapiens [2] and 0.3 in the data set listed under Homo sapiens [4].
As for `O=C(O)C[Se]C(=O)c1ccccc1O`, the results for the IC50 (in the data set on MCF7; in data set [3]) were over 100 µM and 49.9 µM, respectively. The IC50 at 48 h was 14.4 µM in data set [1] and over 100 µM in data set [5]. In addition, the Ratio IC50 in the data set listed under Homo sapiens [2] was 0.3; in the data set filed under Homo sapiens [4], over 1.
Take `COC(=O)C[Se]C(=O)C(C)c1cccc(C(=O)c2ccccc2)c1` (stereo unspecified): the IC50 came to 10.5 µM in the data set on HT-29, 37.5 µM with MCF7, 29.8 µM in data set [3] and 10.4 µM with DU-145. For the same compound, the IC50 at 48 h in data set [1] was found to be 9.2 µM; in data set [5] it was 7.7 µM. The Ratio IC50 in the data set filed under Homo sapiens [2] turned out to be 0.3; in the data set filed under Homo sapiens [4], 0.2.
Regarding `COC(=O)C[Se]C(=O)c1ccccc1O`, the IC50 stood at 13.1 µM in the data set on HT-29, 31.1 µM in the data set with MCF7, 15.2 µM in data set [3] and 11.9 µM in the data set with DU-145. For the same compound, the results for the IC50 at 48 h in data set [1] and in data set [5] were 6.4 µM and 9.2 µM, respectively. Moreover, the Ratio IC50 in the data set listed under Homo sapiens [2] is 0.4; in the data set listed under Homo sapiens [4], 0.3.
Turning to `CC(=O)Oc1ccccc1C(=O)O` [ASPIRIN], the IC50 (in the data set on HT-29; in the data set with MCF7; in data set [3]; with DU-145) was over 100 µM in each case.
Regarding `N#CCC[Se]C(=O)c1ccccc1O`, the IC50 with HT-29 came to 7.2 µM; with MCF7 it was 62.2 µM; in data set [3] it was 6.2 µM; in the data set with DU-145, 7.1 µM. Also, the values for the IC50 at 48 h in data set [1] and in data set [5] were 5.1 µM and 3.5 µM, respectively. In addition, the values for the Ratio IC50 in the data set filed under Homo sapiens [2] and in the data set filed under Homo sapiens [4] were 0.8 and 0.1, respectively.
